The values that follow come from ChEMBL document CHEMBL4184148 (Bioorg Med Chem Lett, 2017).

One test has as its target T1, Aurora kinase C (Homo sapiens, UniProt Q9UQB9).
T1 sequence (Q9UQB9 whole entry): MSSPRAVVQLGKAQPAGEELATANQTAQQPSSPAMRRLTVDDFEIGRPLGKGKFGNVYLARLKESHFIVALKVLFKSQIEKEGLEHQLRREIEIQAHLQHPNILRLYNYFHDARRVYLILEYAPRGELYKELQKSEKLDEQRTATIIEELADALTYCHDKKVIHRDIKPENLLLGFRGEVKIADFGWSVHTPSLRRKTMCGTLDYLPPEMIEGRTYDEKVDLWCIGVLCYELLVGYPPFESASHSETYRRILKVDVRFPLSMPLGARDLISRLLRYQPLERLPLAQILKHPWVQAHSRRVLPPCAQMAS
The test can be described thus: Inhibition of recombinant full length GST-tagged human Aurora C expressed in baculovirus expression system by Z'LYTE assay. The essentials: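 Biochemical IC50 from a Z'LYTE kinase assay, with ATP at the Km for each kinase. Values are reported with standard error.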

The next test has as its system HeLa. The test can be described thus: Cytotoxicity against human HeLa cells assessed as reduction in cell viability after 72 hrs by CellTiter-Glo assay. The class given is functional, cell-based. Summed up: (§1)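 Cells were treated across a dose-response range for 72 h, and viability was read by CellTiter-Glo luminescence. Measurements were made in triplicate and reported with standard error.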
Background: Cellular ATP, detected with luciferase, serves as a proxy for viable cell number.

For test [1], the target named is T2, Aurora kinase B (Homo sapiens, UniProt Q96GD4). In words: Inhibition of recombinant full length His-tagged human Aurora B expressed in baculovirus expression system by Z'LYTE assay. The essentials: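 Z'LYTE biochemical kinase assay run at the Km ATP concentration for each kinase. IC50 was determined and reported ± standard error.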
T2 sequence (Q96GD4 whole entry): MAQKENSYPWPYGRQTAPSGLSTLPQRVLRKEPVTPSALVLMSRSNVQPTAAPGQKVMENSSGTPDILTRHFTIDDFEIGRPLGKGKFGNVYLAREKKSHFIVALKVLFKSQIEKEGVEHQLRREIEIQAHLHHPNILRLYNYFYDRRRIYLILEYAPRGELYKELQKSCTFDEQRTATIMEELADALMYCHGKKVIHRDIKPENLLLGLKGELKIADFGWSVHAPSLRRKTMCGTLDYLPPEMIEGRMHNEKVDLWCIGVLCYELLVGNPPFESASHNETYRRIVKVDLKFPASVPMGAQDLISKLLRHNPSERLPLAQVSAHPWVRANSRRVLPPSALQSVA
Test [2] has as its system HCT-116. The test can be described thus: Induction of cell cycle arrest in human HCT116 cells assessed as accumulation of 4N DNA content at 500 nM after 48 hrs by propidium iodide staining-based flow cytometry. Format: functional. Background: Flow cytometry measures light scatter and fluorescence of single cells or particles in a stream.
Another test relates to HEK293. In words: Cytotoxicity against human HEK293 cells assessed as reduction in cell viability after 72 hrs by CellTiter-Glo assay. The class given is cell-based. The note with it: HEK293, 72 h. The essentials: as §1
The target in test [3] is T2, Aurora kinase B. In words: Inhibition of Aurora B in human HCT116 cells assessed as reduction in histone H3 phosphorylation at S10 residues after 4 hrs by Western blot analysis. The class given is cell-based. Summed up:
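Cells were exposed to compound in dose-response for 4 h, then lysed for western blotting of histone H3 pS10. The cellular EC50 was derived from the dose-response curves. Three replicate experiments were run.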

Test [4] deals with HCT-116. The test can be described thus: Cytotoxicity against human HCT116 cells assessed as reduction in cell viability after 72 hrs by CellTiter-Glo assay. The class given is functional, cell-based. As to conditions: HCT-116, 72 h. Summed up: as §1
The next test has as its system PC-3. The test can be described thus: Cytotoxicity against human PC3 cells assessed as reduction in cell viability after 72 hrs by CellTiter-Glo assay. The class given is functional, cell-based. The note with it: PC-3, 72 h. The essentials: as §1

The source made the active and inactive calls. The calls are words filed in the database; no cut-off is given here. Bounds are passed on as bounds.

Consider `CCOC(=O)c1[nH]cc2c1NC1=C(C(=O)CCC1)[C@H]2c1cccc(Oc2nc3ccccc3[nH]2)c1`, for which the IC50 (commonly the point on the concentration scale where inhibition reaches its midpoint) on Aurora kinase C was 91 nM; with HeLa it was 6.11 nM; on Aurora kinase B [1], 34 nM; in the test with HEK293, 5860 nM; in the test on HCT-116 [4], 3710 nM; in the test with PC-3, greater than 10000 nM. In the test on HCT-116 [2], the result was Active. Moreover, the concentration for a half-maximal effect (EC50) (in general, the concentration needed to bring the measured effect to its halfway point) on Aurora kinase B [3] amounted to 27 nM.
